Experimental data: ChEMBL document CHEMBL1133633, “Anti-Helicobacter pylori agents. 4. 2-(Substituted guanidino)-4-phenylthiazoles and some structurally rigid derivatives” (2000)
In brackets after ≈: the same amount, converted by molar mass.

How the values were obtained:
Helicobacter pylori [1] = assay: The lowest drug concentration that inhibited macroscopic colonial growth against Helicobacter pylori; Value ranges from 6.25-50; assay type: functional
Procedure, shortened: (§1)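 Agar dilution. Strains were precultured 3 days at 37 °C on Brucella agar with 3% horse serum and 2% starch, then suspended in buffered saline to McFarland No. 1. A 10²-fold dilution was spotted by multipoint replicator onto Brucella agar with 7% lysed horse blood carrying serial 2-fold drug dilutions. Plates were incubated 3 days at 37 °C under 10% CO₂. MIC is the lowest concentration preventing macroscopic colonial growth. Mean and range come from 10 strains: 8001, 8003, 8004, 8007, 8008, 8009, 8011, 9005, FP1530 and FP1532.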

Helicobacter pylori [2] = assay: The lowest drug concentration that inhibited macroscopic colonial growth against Helicobacter pylori; Value ranges from 25-100; assay type: functional; procedure, shortened: as §1
Cavia porcellus [3] = species: Cavia porcellus; assay: Inhibition of histamine stimulated chronotropic response in isolated guinea pig right atrium (1*10e-6 g/mL); assay type: functional, Cardiac atrium
Procedure, shortened: (§2)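 Guinea pig right atrial strip, under 0.3-0.6 g initial tension in Tyrode solution at 30 °C, gassed with 95% O₂-5% CO₂; beating rate recorded by transducer. Histamine hydrochloride (1 × 10^-6 g/mL) raised rate. Test compound (1 × 10^-6 g/mL) was added 30 min after histamine washout. Percent inhibition compares histamine-induced rate increases before and 30 min after dosing.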

Neisseria gonorrhoeae [4] = assay: Antimicrobial activity was measured against Neisseria gonorrhoeae organism; assay type: functional
Neisseria meningitidis [5] = assay: Antimicrobial activity was measured against Neisseria meningitidis organism.; assay type: functional
Clostridioides difficile [6] = assay: Antimicrobial activity was measured against Clostridium difficile organism.; assay type: functional
Clostridium perfringens [7] = assay: Antimicrobial activity was measured against Clostridium perfringens organism; assay type: functional
Campylobacter jejuni [8] = assay: Antimicrobial activity was measured against Campylobacter jejuni organism.; assay type: functional
Helicobacter pylori [9] = assay: The lowest drug concentration that inhibited macroscopic colonial growth against Helicobacter pylori; value ranges from 0.2-0.39; assay type: functional; procedure, shortened: as §1
Helicobacter pylori [10] = assay: Antimicrobial activity was measured against Helicobacter pylori organism. Value ranges from (0.2-0.39); assay type: functional; procedure, shortened: as §1
Bacteroides fragilis [11] = assay: Antimicrobial activity was measured against Bacteroides fragilis organism.; assay type: functional
Rattus norvegicus [12] = assay: Inhibition of histamine stimulated gastric acid secretion in lumen perfused stomach of anesthetized rats (1 mg/kg iv); assay type: functional
Procedure, shortened: (§3)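 Male Sprague-Dawley rats (~250 g), fasted 24 h, anesthetized with urethane 1.25 g/kg ip. The opened stomach was lumen-perfused with saline, and the perfusate was titrated with 25 mM NaOH by autotitrator. Inhibition of histamine-stimulated acid output was measured after 1 mg/kg iv dosing; n = 2.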

Helicobacter pylori [13] = assay: The lowest drug concentration that inhibited macroscopic colonial growth against Helicobacter pylori; value ranges from 0.39-1.56; assay type: functional; procedure, shortened: as §1
Helicobacter pylori [14] = assay: The lowest drug concentration that inhibited macroscopic colonial growth against Helicobacter pylori.; assay type: functional; procedure, shortened: as §1
Helicobacter pylori [15] = assay: The lowest drug concentration that inhibited macroscopic colonial growth against Helicobacter pylori; value ranges from 1.56-3.13; assay type: functional; procedure, shortened: as §1
Helicobacter pylori [16] = assay: The lowest drug concentration that inhibited macroscopic colonial growth against Helicobacter pylori; value ranges from 0.39-0.78; assay type: functional; procedure, shortened: as §1
Helicobacter pylori [17] = assay: The lowest drug concentration that inhibited macroscopic colonial growth against Helicobacter pylori; value ranges from 12.5-50; assay type: functional; procedure, shortened: as §1
Helicobacter pylori [18] = assay: The lowest drug concentration that inhibited macroscopic colonial growth against Helicobacter pylori; Value ranges from 3.13-12.5; assay type: functional; procedure, shortened: as §1
Campylobacter jejuni [19] = assay: Antimicrobial activity was measured against Campylobacter jejuni organism; range is between ( 0.39-6.25).; assay type: functional
Clostridioides difficile [20] = assay: Antimicrobial activity was measured against Clostridium difficile organism; range is between (0.1-0.78); assay type: functional
Helicobacter pylori [21] = assay: The lowest drug concentration that inhibited macroscopic colonial growth against Helicobacter pylori; value range is between 0.0063-0.1; assay type: functional; procedure, shortened: as §1
Neisseria meningitidis [22] = assay: Antimicrobial activity was measured against Neisseria meningitidis organism; range is between (0.05-0.1).; assay type: functional
Clostridium perfringens [23] = assay: Antimicrobial activity was measured against Clostridium perfringens organism; range is between (0.025-0.05); assay type: functional
Bacteroides fragilis [24] = assay: Antimicrobial activity was measured against B. fragilis; range is between (0.2-12.5).; assay type: functional
Neisseria gonorrhoeae [25] = assay: Antimicrobial activity was measured against Neisseria gonorrhoeae organism; range is between (0.39-100).; assay type: functional
Helicobacter pylori [26] = assay: The lowest drug concentration that inhibited macroscopic colonial growth against Helicobacter pylori; value ranges from 0.00625-0.05; assay type: functional; procedure, shortened: as §1
Helicobacter pylori [27] = assay: The lowest drug concentration that inhibited macroscopic colonial growth against Helicobacter pylori; Value ranges from 12.5-100; assay type: functional; procedure, shortened: as §1
Cavia porcellus [28] = species: Cavia porcellus; assay: Inhibition of histamine stimulated chronotropic response in isolated guinea pig right atrium; assay type: functional, Cardiac atrium; procedure, shortened: as §2
Rattus norvegicus [29] = assay: Inhibition of histamine stimulated gastric acid secretion in lumen perfused stomach of anesthetized rats; assay type: functional; procedure, shortened: as §3
Helicobacter pylori [30] = assay: Determined the lowest drug concentration that inhibited macroscopic colonial growth against Helicobacter pylori.; assay type: functional; procedure, shortened: as §1
Helicobacter pylori [31] = assay: The lowest drug concentration that inhibited macroscopic colonial growth against Helicobacter pylori; value ranges from 0.2-0.78; assay type: functional; procedure, shortened: as §1

## COc1ccccc1CC/N=C(\N)Nc1nc2c(s1)CCOc1ccc(CNC(C)=O)cc1-2
Helicobacter pylori [1]
  MIC: 18.9 µg/mL (≈ 40.6 µM)

## CC(=O)NCc1ccc2c(c1)-c1nc(N=C(N)N)sc1CO2
Helicobacter pylori [2]
  MIC: 62 µg/mL (≈ 195 µM)

## COCC/N=C(\N)Nc1nc(-c2cccc(CNC(C)=O)c2)cs1
Cavia porcellus [3]
  Inhibition: 83%
Neisseria gonorrhoeae [4]
  MIC: > 100 µg/mL
Neisseria meningitidis [5]
  MIC: > 100 µg/mL
Clostridioides difficile [6]
  MIC: > 100 µg/mL
Clostridium perfringens [7]
  MIC: > 100 µg/mL
Campylobacter jejuni [8]
  MIC: > 100 µg/mL
Helicobacter pylori [9]
  MIC: 0.32 µg/mL (≈ 0.921 µM)
Helicobacter pylori [10]
  MIC: 0.32 µg/mL (≈ 0.921 µM)
Bacteroides fragilis [11]
  MIC: > 100 µg/mL
Rattus norvegicus [12]
  Inhibition: 87%

## COCCC/N=C(\N)Nc1nc(-c2cccc(CNC(C)=O)c2)cs1
Cavia porcellus [3]
  Inhibition: 54%
Helicobacter pylori [13]
  MIC: 0.96 µg/mL (≈ 2.66 µM)
Rattus norvegicus [12]
  Inhibition: 87%

## CC(=O)NCc1cccc2c1OCCc1sc(N=C(N)N)nc1-2
Helicobacter pylori [14]
  MIC: > 100 µg/mL

## CC(=O)NCc1cccc(-c2csc(NC(=N)NCCC(c3ccccc3)c3ccccc3)n2)c1
Helicobacter pylori [15]
  MIC: 2.5 µg/mL (≈ 5.17 µM)

## CC(=O)Nc1ccc2c(c1)-c1nc(N=C(N)N)sc1CCO2
Helicobacter pylori [14]
  MIC: > 100 µg/mL

## CC(=O)NCc1cccc(-c2csc(NC(=N)NCCOc3ccccc3)n2)c1
Cavia porcellus [3]
  Inhibition: 52%
Rattus norvegicus [12]
  Inhibition: 18%
Helicobacter pylori [16]
  MIC: 0.49 µg/mL (≈ 1.2 µM)

## CCO/N=C(\N)Nc1nc(-c2cccc(CNC(C)=O)c2)cs1
Helicobacter pylori [17]
  MIC: 29 µg/mL (≈ 87 µM)

## CCCC/N=C(\N)Nc1nc2c(s1)CCOc1ccc(CNC(C)=O)cc1-2
Helicobacter pylori [18]
  MIC: 7.7 µg/mL (≈ 19.9 µM)

## CC1(C)S[C@@H]2[C@H](NC(=O)[C@H](N)c3ccc(O)cc3)C(=O)N2[C@H]1C(=O)O [AMOXICILLIN]
Campylobacter jejuni [19]
  MIC: 2.2 µg/mL (≈ 6.02 µM)
Clostridioides difficile [20]
  MIC: 0.28 µg/mL (≈ 0.766 µM)
Helicobacter pylori [21]
  MIC: 0.021 µg/mL (≈ 0.0575 µM)
Neisseria meningitidis [22]
  MIC: 0.056 µg/mL (≈ 0.153 µM)
Clostridium perfringens [23]
  MIC: 0.027 µg/mL (≈ 0.0739 µM)
Bacteroides fragilis [24]
  MIC: 2.1 µg/mL (≈ 5.75 µM)
Neisseria gonorrhoeae [25]
  MIC: 7.7 µg/mL (≈ 21.1 µM)

## CC(=O)NCc1cccc(-c2csc(NC(=N)NCc3ccccc3)n2)c1
Cavia porcellus [3]
  Inhibition: 77%
Helicobacter pylori [26]
  MIC: 0.025 µg/mL (≈ 0.0659 µM)
Rattus norvegicus [12]
  Inhibition: 50%

## CC(=O)Nc1ccc2c(c1)-c1nc(N=C(N)N)sc1CS2
Helicobacter pylori [14]
  MIC: > 100 µg/mL

## CC(=O)NCc1ccc2c(c1)-c1nc(N=C(N)N)sc1CCO2
Helicobacter pylori [27]
  MIC: 50 µg/mL (≈ 151 µM)

## CCCC/N=C(\N)Nc1nc2c(s1)CSc1ccc(CNC(C)=O)cc1-2
Helicobacter pylori [1]
  MIC: 22 µg/mL (≈ 56.5 µM)

## CNC(=C[N+](=O)[O-])NCCSCc1ccc(CN(C)C)o1 [RANITIDINE]
Cavia porcellus [28]
  Inhibition: 44%
Rattus norvegicus [29]
  Inhibition: 72%
Helicobacter pylori [30]
  MIC: > 1600 µg/mL

## CC(=O)NCc1ccc(-c2csc(N=C(N)N)n2)cc1
Helicobacter pylori [14]
  MIC: > 100 µg/mL

## CC(=O)NCc1cccc(-c2csc(NC(=N)NCCO)n2)c1
Helicobacter pylori [1]
  MIC: 20 µg/mL (≈ 60 µM)

## COc1ccc(CC/N=C(\N)Nc2nc(-c3cccc(CNC(C)=O)c3)cs2)cc1
Cavia porcellus [3]
  Inhibition: 34%
Rattus norvegicus [12]
  Inhibition: 10%
Helicobacter pylori [31]
  MIC: 0.32 µg/mL (≈ 0.756 µM)
